The values below come from ChEMBL document CHEMBL3352289, “Potent and selective MAO-B inhibitory activity: amino- versus nitro-3-arylcoumarin derivatives” (Bioorg Med Chem Lett, 2015).

The species entered for series [1] is Homo sapiens. In words: Selectivity index, ratio of IC50 for human recombinant MAOA to IC50 for human recombinant MAOB. A digest of the protocol:
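Ratio of IC50 (hMAO-A) to IC50 (hMAO-B). Both come from the Amplex Red/p-tyramine H2O2 assay with recombinant insect-cell microsomal isoforms. Each IC50 is the mean of five experiments. Where an IC50 was not reached at the highest concentration tested (100), that IC50 was taken as greater than 100.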

Series [2] concerns the target T1, Amine oxidase [flavin-containing] B (Homo sapiens, UniProt P27338).
T1 sequence (P27338 whole entry): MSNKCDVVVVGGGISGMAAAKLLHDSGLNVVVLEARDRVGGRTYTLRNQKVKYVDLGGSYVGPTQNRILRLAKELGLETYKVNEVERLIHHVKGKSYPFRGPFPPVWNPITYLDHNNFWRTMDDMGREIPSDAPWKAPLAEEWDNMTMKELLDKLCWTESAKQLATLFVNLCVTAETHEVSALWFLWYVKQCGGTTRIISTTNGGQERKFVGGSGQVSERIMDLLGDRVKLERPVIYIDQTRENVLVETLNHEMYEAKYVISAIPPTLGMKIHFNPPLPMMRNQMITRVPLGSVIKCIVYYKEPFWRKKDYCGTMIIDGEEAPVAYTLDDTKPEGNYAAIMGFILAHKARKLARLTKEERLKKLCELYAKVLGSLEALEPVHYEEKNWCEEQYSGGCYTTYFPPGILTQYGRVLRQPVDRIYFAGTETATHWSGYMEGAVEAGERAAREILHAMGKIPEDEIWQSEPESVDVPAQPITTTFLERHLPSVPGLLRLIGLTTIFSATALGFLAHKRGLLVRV
Format: cell-based, BTI-TN-5B1-4. Particulars: for pIC50: read-out: IC50; call rule not given here.

Series [3] can be described thus: Octanol/water partition coefficient, log P of the compound. Format: physicochemical.
For series [4], the target named is Amine oxidase [flavin-containing] B (Homo sapiens) (UniProt P27338). In words: Reversible inhibition of human recombinant MAOB expressed in BTI-TN-5B1-4 cells assessed as AUF/t ratio at 2.5 nM by effective dilution method relative to untreated control. Set-up: scale not given: the % may be the effect or the level left. Particulars: BTI-TN-5B1-4, human.
In series [5] the target is T2, Amine oxidase [flavin-containing] A (Homo sapiens, UniProt P21397).
T2 sequence (P21397 whole entry): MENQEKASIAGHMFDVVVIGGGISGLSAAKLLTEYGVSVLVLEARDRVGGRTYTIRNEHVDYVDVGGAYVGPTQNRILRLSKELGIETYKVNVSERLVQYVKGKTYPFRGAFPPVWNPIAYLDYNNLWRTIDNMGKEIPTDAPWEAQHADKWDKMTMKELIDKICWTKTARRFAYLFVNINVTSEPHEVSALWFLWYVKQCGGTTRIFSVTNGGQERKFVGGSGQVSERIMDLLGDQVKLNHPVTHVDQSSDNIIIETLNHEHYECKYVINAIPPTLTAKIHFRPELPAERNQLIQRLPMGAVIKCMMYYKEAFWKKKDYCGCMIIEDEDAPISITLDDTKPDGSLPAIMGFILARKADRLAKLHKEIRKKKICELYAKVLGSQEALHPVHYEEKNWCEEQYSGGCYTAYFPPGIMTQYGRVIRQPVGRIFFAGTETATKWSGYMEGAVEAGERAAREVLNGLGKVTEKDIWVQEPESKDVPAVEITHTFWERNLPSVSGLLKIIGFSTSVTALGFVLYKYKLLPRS
Briefly: Inhibition of human recombinant MAOA expressed in BTI-TN-5B1-4 cells using p-tyramine substrate assessed as reduction in H2O2 production. The following applies: for IC50: bti-tn-5b1-4. The format is cell-based.

A short description of series [6]: Permeability by PAMPA method. Format: ADME. The following applies: read-out: Peff. A digest of the protocol:
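PAMPA-BBB assay. A PVDF filter was coated with porcine brain lipid in dodecane (20 mg/mL). Compound at 100 µg/mL in PBS pH 7.4/ethanol 70:30 was placed in the donor wells, with the same buffer in the acceptor wells. Plates were incubated 240 min at 25 °C, and acceptor concentration was read by UV-vis at five wavelengths, four wells, ≥3 runs, mean ± SD. Ten reference drugs validated each run.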

Series [7] deals with T2, Amine oxidase [flavin-containing] A. In words: Inhibition of human recombinant MAOA expressed in BTI-TN-5B1-4 cells using p-tyramine substrate assessed as reduction in H2O2 production at 100 uM. The format is cell-based. The following applies: bti-tn-5b1-4, 100 µM.
For series [8] the target is unchanged. Briefly: Reversible inhibition of human recombinant MAOA expressed in BTI-TN-5B1-4 cells assessed as AUF/t ratio at 20 nM by effective dilution method relative to untreated control. Details: scale not given: the % may be the effect or the level left. Format: cell-based. The following applies: BTI-TN-5B1-4, human; read-out: Activity.
Series [9] addresses T1, Amine oxidase [flavin-containing] B. Briefly: Inhibition of human recombinant MAOB expressed in BTI-TN-5B1-4 cells using p-tyramine substrate assessed as reduction in H2O2 production at 100 uM. Format: cell-based. Particulars: bti-tn-5b1-4, 100 µM. A digest of the protocol:
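Microsomal hMAO-B from BTI-TN-5B1-4 insect cells infected with recombinant baculovirus. Enzyme, dosed to oxidise 165 pmol p-tyramine/min, was preincubated with drug in 0.05 M sodium phosphate pH 7.4 (DMSO ≤1%) for 15 min at 37 °C. Reaction started with Amplex Red, 1 U/mL HRP and 1 mM p-tyramine. Resorufin fluorescence (ex 545/em 590 nm) read over 15 min at 37 °C, minus enzyme-free background, versus vehicle control.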

pIC50: −log10 of the molar value. Some results are limits rather than exact numbers.

`Cc1ccc2oc(=O)c(-c3ccc([N+](=O)[O-])cc3)cc2c1`: in series [1], the Ratio IC50 worked out at 2090. Further, the negative-log IC50 (pIC50) was 8.68 in series [2] and 5.38 in series [5] (read-out: IC50). This molecule registered a logP in [3] of 4.12. Besides, the activity at 0.0025 µM in series [4] stood at 80%. The Papp in series [6] turned out to be 10.5 ×10⁻⁶ cm/s.
`Cc1ccc2oc(=O)c(-c3cccc(N)c3)cc2c1`: in series [1], the Ratio IC50 is > 50000. Besides, the negative logarithm of the IC50 (pIC50) in series [2] was 8.66. In series [3], this molecule came in with a logP of 3.21. The IC50 entry in [5] is “Not Active”. Also, the “inhibition (INH)” value in series [7] is listed as “Not Active”.
On to `Cc1ccc2oc(=O)c(-c3cccc([N+](=O)[O-])c3)cc2c1`, for which the Ratio IC50 in [1] is > 16700. Moreover, the negative logarithm of the IC50 (pIC50) in series [2] is 8.22. The logP in series [3] was 4.1. Besides, the IC50 entry in series [5] was “Not Active”. The “inhibition (INH)” value in series [7] is reported as “Not Active”.
On to `C#CCN(C)[C@H](C)Cc1ccccc1` [SELEGILINE], for which the activity at 0.02 µM in series [8] came out at 8.51%.
For the molecule `Cc1ccc2oc(=O)c(-c3ccccc3N)cc2c1`, in [1], the Ratio IC50 is > 46. Besides, the pIC50 in series [2] was 5.66. Besides, the logP in [3] was determined as 3.6. Also, the IC50 entry in [5] was “Not Active”. Further, the “inhibition (INH)” value in [7] is “Not Active”.
Regarding `Cc1ccc2oc(=O)c(-c3ccc(N)cc3)cc2c1`, the Ratio IC50 in [1] is > 25000. For the same molecule, the pIC50 in [2] was 8.39. Further, the logP in [3] was 3.24. Besides, the IC50 result in series [5] is “Not Active”. The “inhibition (INH)” value in series [7] is recorded as “Not Active”.
As to `O=C(NCCN1CCOCC1)c1ccc(Cl)cc1` [MOCLOBEMIDE], the IC50 result in series [2] (bti-tn-5b1-4) is on record as “Not Active”. In addition, the logP in series [3] came to 1.68. Also, the “inhibition (INH)” value in [9] is “Not Active”.
With `Cc1ccc2oc(=O)c(-c3ccccc3[N+](=O)[O-])cc2c1`, the Ratio IC50 in series [1] is > 18. Further, the pIC50 in series [2] is 5.26. In [3], the logP amounted to 4.07. The IC50 result in series [5] is recorded as “Not Active”. The “inhibition (INH)” value in [7] is given as “Not Active”.
